Laboratory results published in ChEMBL document CHEMBL3864131, “Development, synthesis and structure-activity-relationships of inhibitors of the macrophage infectivity potentiator (Mip) proteins of Legionella pneumophila and Burkholderia pseudomallei” (Bioorg Med Chem, 2016).
pIC50: −log10 of the molar value.

Assays:
[1] = Stability of the compound in methanol/HEPES buffer at pH 7.8 at 40 degC for 24 hrs by HPLC analysis; type: physicochemical; conditions: read-out: Stability
Outline: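 Compound dilutions incubated for 24 h in methanol with 10 mM HEPES buffer (pH 7.8) at 25 °C and 40 °C. HPLC analysis was done at 0 and 24 h to give the percentage of intact compound remaining.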

[2] = target: Outer membrane protein MIP (Legionella pneumophila, UniProt Q70YI1)
Chain of Outer membrane protein MIP (Q70YI1 21-233 limits assumed): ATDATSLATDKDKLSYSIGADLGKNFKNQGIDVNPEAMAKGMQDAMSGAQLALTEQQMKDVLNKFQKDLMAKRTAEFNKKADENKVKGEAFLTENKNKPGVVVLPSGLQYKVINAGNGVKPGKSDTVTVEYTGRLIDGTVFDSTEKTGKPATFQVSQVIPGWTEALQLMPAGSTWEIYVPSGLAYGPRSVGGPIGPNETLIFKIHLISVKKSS

in vitro = conditions: mouse, J774.1 cells
[3] = Metabolic stability in mouse J774.1 cells at 37 degC after 1 hr by HPLC analysis; type: ADME, cell-based; conditions: read-out: Stability
Outline: (§1)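 Compound incubated with J774.1 murine macrophages in RPMI medium at 37 °C, sampled at 0, 1 and 24 h, and the remaining compound quantified by HPLC.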

[4] = Metabolic stability in mouse J774.1 cells at 37 degC after 24 hrs by HPLC analysis; type: ADME, cell-based; conditions: read-out: Stability; outline: as §1
[5] = Stability in human plasma after 24 hrs by HPLC analysis; type: ADME, cell-free
Outline: (§2)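 Compound incubated in human plasma and sampled at 1, 4 and 24 h. The decrease in compound concentration was followed by HPLC.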

[6] = Stability in human plasma after 4 hrs by HPLC analysis; type: ADME, cell-free; outline: as §2
[7] = Stability in human plasma after 1 hr by HPLC analysis; type: ADME, cell-free; outline: as §2

COc1cc(CCCOC(=O)[C@@H]2CCCCN2S(=O)(=O)Cc2ccccc2)cc(OC)c1OC
remaining at 24 h [1]: 99%

COc1cc(C(=O)NC[C@H](C)OC(=O)[C@@H]2CCCCN2S(=O)(=O)Cc2ccccc2)cc(OC)c1OC
pIC50 [2]: 5.66
IC50 at 24 h (in vitro): > 100 µM

COCCOc1cc(OCCOC)cc(C(=O)OCCOC(=O)[C@@H]2CCCCN2S(=O)(=O)Cc2ccccc2)c1
pIC50 [2]: 5.07
remaining at 1 h [3]: 98%
remaining at 24 h [1]: 85%
remaining at 24 h [4]: 59%
IC50 at 24 h (in vitro): > 80 µM

C[C@@H](CNC(=O)c1cccnc1)OC(=O)[C@@H]1CCCCN1S(=O)(=O)Cc1ccccc1
pIC50 [2]: 5.46
remaining at 1 h [3]: 95%
remaining at 24 h [1]: > 95%
remaining at 24 h [4]: 97%
IC50 at 24 h (in vitro): > 100 µM

O=C(NCCOC(=O)[C@@H]1CCCCN1S(=O)(=O)Cc1ccccc1)c1cccnc1
pIC50 [2]: 4.94
remaining at 1 h [3]: 82%
Stability [5]: 50%
Stability [6]: 20%
Stability [7]: 5%
remaining at 24 h [4]: 81%
IC50 at 24 h (in vitro): > 100 µM

O=C(OCCCc1cccnc1)[C@@H]1CCCCN1S(=O)(=O)Cc1cccc([N+](=O)[O-])c1
pIC50 [2]: 5.10
IC50 at 24 h (in vitro): 48.2 µM

O=C(OCCOc1cccnc1)[C@@H]1CCCCN1S(=O)(=O)Cc1ccccc1
pIC50 [2]: 5.11
remaining at 1 h [3]: 88%
remaining at 24 h [1]: > 95%
remaining at 24 h [4]: 77%
IC50 at 24 h (in vitro): > 100 µM

O=C(OCCCc1cccnc1)[C@@H]1CCCCN1S(=O)(=O)Cc1ccccc1
pIC50 [2]: 5.24
remaining at 24 h [1]: 99%
IC50 at 24 h (in vitro): > 100 µM

O=C(C(=O)N1CCCC[C@H]1C(=O)OCCCc1cccnc1)c1ccccc1
pIC50 [2]: 3.85
IC50 at 24 h (in vitro): 88.1 µM

O=C(OCCOC(=O)[C@@H]1CCCCN1S(=O)(=O)Cc1ccccc1)c1cccnc1
pIC50 [2]: 5.59
remaining at 1 h [3]: 82%
remaining at 24 h [1]: 40%
remaining at 24 h [4]: 50%
IC50 at 24 h (in vitro): > 100 µM

O=C(OCCCc1cccnc1)[C@@H]1CCCCN1S(=O)(=O)Cc1ccc(F)cc1
pIC50 [2]: 5.24
remaining at 24 h [1]: > 95%
IC50 at 24 h (in vitro): > 100 µM

O=C(OCCCc1cccnc1)[C@@H]1CCCCN1S(=O)(=O)Cc1ccc(Cl)cc1
pIC50 [2]: 5.62
IC50 at 24 h (in vitro): 33.6 µM

COc1cc(C(=O)NCCOC(=O)[C@@H]2CCCCN2S(=O)(=O)Cc2ccccc2)ccc1O
pIC50 [2]: 5.49
IC50 at 24 h (in vitro): > 100 µM

COCCOc1cc(OCCOC)cc(C(=O)NCCOC(=O)[C@@H]2CCCCN2S(=O)(=O)Cc2ccccc2)c1
pIC50 [2]: 5.25
remaining at 24 h [1]: > 95%
IC50 at 24 h (in vitro): > 100 µM

O=C(OCCCc1cccnc1)[C@@H]1CCCCN1S(=O)(=O)Cc1cccc(Cl)c1
pIC50 [2]: 5.12
IC50 at 24 h (in vitro): 43.3 µM

CC(C)NC(=O)[C@@H]1CCCCN1S(=O)(=O)Cc1ccccc1
pIC50 [2]: < 4.00
remaining at 24 h [1]: > 95%
IC50 at 24 h (in vitro): > 100 µM

O=C(OCCCc1cccnc1)C1CCCCN1S(=O)(=O)Cc1ccccc1 (racemic)
pIC50 [2]: 4.97
IC50 at 24 h (in vitro): > 100 µM

O=C(OCCO)C1CCCCN1S(=O)(=O)Cc1ccccc1 (racemic)
pIC50 [2]: 4.03
remaining at 1 h [3]: 95%
remaining at 24 h [1]: > 95%
remaining at 24 h [4]: 86%
IC50 at 24 h (in vitro): > 100 µM

O=C(OCCCc1cccnc1)C1CCCCN1S(=O)(=O)Cc1cccc([N+](=O)[O-])c1 (racemic)
pIC50 [2]: 5.06
IC50 at 24 h (in vitro): 46.7 µM

Nc1cccc(CS(=O)(=O)N2CCCCC2C(=O)OCCCc2cccnc2)c1 (racemic)
pIC50 [2]: < 4.00
IC50 at 24 h (in vitro): 62.3 µM

O=C(OCCCc1cccnc1)C1CCCCN1C(=O)COc1ccc(Cl)cc1 (racemic)
pIC50 [2]: 4.05
IC50 at 24 h (in vitro): 50.9 µM

O=C(OCCCc1cccnc1)C1CCCCN1S(=O)(=O)Cc1ccc([N+](=O)[O-])cc1 (racemic)
pIC50 [2]: 5.41
IC50 at 24 h (in vitro): 56.7 µM

CC(C)OC(=O)C1CCCCN1S(=O)(=O)Cc1ccccc1 (racemic)
pIC50 [2]: 4.10
remaining at 24 h [1]: > 95%
IC50 at 24 h (in vitro): > 100 µM

CC(C)Nc1ccc(CS(=O)(=O)N2CCCCC2C(=O)OCCCc2cccnc2)cc1 (racemic)
pIC50 [2]: 4.35
IC50 at 24 h (in vitro): 44.3 µM

CC(C)Nc1cccc(CS(=O)(=O)N2CCCCC2C(=O)OCCCc2cccnc2)c1 (racemic)
pIC50 [2]: 4.38
IC50 at 24 h (in vitro): 57.4 µM

Nc1ccc(CS(=O)(=O)N2CCCCC2C(=O)OCCCc2cccnc2)cc1 (racemic)
pIC50 [2]: 4.67
IC50 at 24 h (in vitro): > 100 µM

C[C@H](CNC(=O)c1cccnc1)OC(=O)[C@@H]1CCCCN1S(=O)(=O)Cc1ccccc1 (single isomer, unassigned)
pIC50 [2]: 4.94
IC50 at 24 h (in vitro): > 100 µM
